Screens deposited in PubChem by several laboratories.
ARFGAP1 inh – rat ARFGAP1 inhibition | Arfgap1-stimulated ARF1 GTP hydrolysis, GDP FP detection | inhibition, % at 16.5 µM | actives 0.26% (n = 360,000);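 active = inhibition above a per-plate limit, mean inhibition of low control wells plus 3 SD, cut at about 25% in these data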;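 note: 0% = DMSO wells with enzyme and 100% = wells lacking Arfgap1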
Target sequence (Q62848 1-136 limits assumed): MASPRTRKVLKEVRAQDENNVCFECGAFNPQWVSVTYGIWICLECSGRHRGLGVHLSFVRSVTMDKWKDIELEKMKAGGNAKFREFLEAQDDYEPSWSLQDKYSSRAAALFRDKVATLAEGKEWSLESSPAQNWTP
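Assay system: purified rat His6-Arfgap1 residues 1-136 (GAP domain); Reagent: human Δ17 ARF1 bound to GTP; Dosing: 16.5 µM single point, 1.26% DMSO; Times: GTP hydrolysis reaction 2 h at 25 °C; Signal: FP, GDP Alexa 633 tracer displaced from anti-GDP antibody, 620/688 nm; Measure: % inhibition from polarization.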
ASAP1 inh – blocks human ASAP1-stimulated Arf1 GTP hydrolysis; inhibition, % at 16.5 µM; Q9ULH1; actives 0.19% (n = 360,000); GDP FP detection; AID 624377; in the data active = inhibition above about 25%;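 note: 0% = vehicle with enzyme and substrate and 100% = no enzyme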
Target sequence (Q9ULH1 325-724 limits assumed): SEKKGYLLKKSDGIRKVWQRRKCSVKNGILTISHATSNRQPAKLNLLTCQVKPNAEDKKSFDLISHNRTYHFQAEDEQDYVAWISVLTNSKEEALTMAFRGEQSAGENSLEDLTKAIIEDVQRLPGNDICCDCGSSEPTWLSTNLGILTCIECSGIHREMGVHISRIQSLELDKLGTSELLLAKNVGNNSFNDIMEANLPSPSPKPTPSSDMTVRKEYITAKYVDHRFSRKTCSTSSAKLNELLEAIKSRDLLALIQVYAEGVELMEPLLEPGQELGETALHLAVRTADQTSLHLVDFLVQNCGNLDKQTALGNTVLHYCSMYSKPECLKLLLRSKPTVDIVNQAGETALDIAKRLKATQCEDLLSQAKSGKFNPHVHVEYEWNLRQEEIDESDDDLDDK
SMARCA2 activ – SMARCA2 function activation, primary screen; activation, % at 9.1 µM; MG213 cells, MMTV-luciferase reporter, dexamethasone, overnight; actives 1% (n = 370,000); in the data active = activation above about 7.8%;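 note: 0% = vehicle wells and 100% = reference activator wells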
esBAF inh – blocks esBAF chromatin remodeling in mouse ES cells | reporter increase, % at 12.5 µM | actives 2% (n = 350,000) | Bmi1-luciferase knock-in reporter, 24 h; 100% = twice the neutral-well signal; in the data active = activation above about 40%;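 note: 0% = median of the plate's neutral control wells and 100% = double that signal; a rise in the Bmi1 reporter signal indicates esBAF inhibition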
The depositor's hits bear a star; . = no result given. Shown are actives, neighbours in structure and some others; about 2.6% of the full set was active somewhere.

SMILES	ARFGAP1 inh	ASAP1 inh	SMARCA2 activ	esBAF inh
Cc1ccc(Oc2ccc(/C=N/O)cn2)cc1	9.6	-11.0	2.8	48.0*
O=C1c2ccccc2NC(c2cccc([N+](=O)[O-])c2)N1CCc1ccccc1 (configuration not stated)	-7.6	-3.9	3.7	45.8*
COc1cc2[nH]cc(C(=O)NCCc3ccccc3)c(=O)c2cc1OC	7.5	-3.0	0.3	1.3
C[C@H]1CN([C@@H](C)CO)C(=O)c2cc(NC(=O)Nc3ccc4c(c3)OCO4)ccc2O[C@H]1CN(C)Cc1ccc(C(=O)O)cc1	.	.	.	0.7
COc1ccc(NC(=O)Nc2ccc3c(c2)C(=O)N([C@@H](C)CO)C[C@@H](C)[C@@H](CN(C)S(=O)(=O)c2ccccc2)O3)cc1	.	.	.	-4.3
COc1cccc(C2Cc3ccccc3C(=O)O2)c1 (configuration not stated)	9.5	-10.5	-0.4	.
COc1ccc2nc3sc(C(=O)NCCCN4CCc5ccccc5C4)cc3cc2c1	13.3	12.0	2.8	73.2*
C[C@@H]1CN([C@@H](C)CO)C(=O)c2cc(C#CCN(C)C)cnc2O[C@H]1CN(C)C(=O)Cc1cccnc1	.	.	.	-1.4
CC(C)C(=O)Nc1ccc(-c2csc(-c3ccccc3)n2)cc1	3.8	-9.0	5.1	71.1*
c1ccc(-c2csc(-c3ccncc3)n2)cc1	5.3	2.2	-2.5	27.3
O=C(C[n+]1cc(-c2ccc(F)cc2)n2c1CCC2)c1cccs1	7.8	-10.7	-1.2	46.0*
Cc1ncsc1C(=O)N1N=C2/C(=C/c3ccc(N4CCOCC4)cc3)CCCC2C1c1ccc(N2CCOCC2)cc1 (configuration not stated)	.	.	.	34.8
Cn1cc(Cl)c(C(=O)Nc2nc3ccc(Cl)cc3s2)n1	-5.8	16.0	2.7	112.0*
Nc1ccc2c(c1)C(=O)c1ccccc1-2	-10.5	-3.0	-1.8	15.3
Cc1cccc(OCc2nc3ccccc3c(=O)n2N)c1	5.2	-3.0	-0.2	59.3*
CC(=C/c1ccccc1)/C=N/NC(=O)c1cccs1	9.4	4.0	1.8	.
Cc1ccc(-c2c(C)sc(=NC(=O)c3ccco3)n2C)cc1	7.8	3.7	1.7	56.8*
O=C(C[C@@H]1CC[C@H](NS(=O)(=O)c2ccccc2)[C@H](CO)O1)N1CCc2ccccc2C1	.	.	.	1.0
O=C(Nc1ccc2c(c1)OCCO2)Nc1ccc2c(c1)OCO2	8.5	-1.6	5.3	-37.3
COc1ccc(C(=O)NCCn2ccc3ccccc32)cc1	-7.3	-17.7	1.9	43.8*
O=C(NCC1CC1(Cl)Cl)Nc1ccc(Cl)c(Cl)c1 (configuration not stated)	8.6	-7.0	-1.4	31.8
C[C@H](CO)N1C[C@H](C)[C@H](CN(C)Cc2ccncc2)Oc2ccc(NC(=O)C3CCCCC3)cc2C1=O	.	.	.	3.3
N/C(=N\OC(=O)COc1ccc2ccccc2c1)c1ccccn1	12.1	7.6	5.5	102.6*
C[C@@H]1CCCCO[C@H](CN(C)C(=O)Nc2ccc(F)cc2)[C@H](C)CN([C@H](C)CO)C(=O)c2cc(NS(C)(=O)=O)ccc2O1	.	.	.	-0.7
CN(Cc1cnn(C)c1)C(=O)c1cc(COc2c(F)cccc2F)on1	-4.6	-17.0	0.0	46.7*
SMILES	ARFGAP1 inh	ASAP1 inh	SMARCA2 activ	esBAF inh
C[C@@H]1CN([C@H](C)CO)C(=O)c2cccc(NC(=O)C3CCCCC3)c2O[C@H]1CN(C)S(=O)(=O)c1cccs1	.	.	.	5.4
O=C(Cc1ccc2c(c1)OCCO2)c1c(O)cc(O)cc1O	-4.5	5.4	0.7	55.4*
Cc1[nH]n(-c2ccccc2)c(=O)c1N=Nc1ccc2c(c1)OCO2	9.1	4.0	-0.6	64.4*
COc1cccc(C(=O)Nc2ccc3c(c2)OC[C@H](C)N(CC2CC2)C[C@@H](C)[C@@H](OC)CN(C)C3=O)c1	.	.	.	4.7
CON(C)C(=O)/C=C/c1ccc([B-](F)(F)F)cc1	7.4	-1.6	1.1	47.0*
CN(C)C(=O)C[C@H]1C=C[C@H](NC(=O)C2CC2)[C@H](CO)O1	.	.	.	-2.8
O=C1C=C(c2ccc3c(c2)OCO3)C[C@@H](c2ccc3c(c2)OCO3)C1	1.7	1.4	0.3	-1.5
Cc1nc(NCc2ccccc2)sc1C(=O)Nc1ccccc1	-3.9	-4.2	3.7	59.0*
Oc1ccc(/C=N/Nc2cc(N3CCCC3)nc(N3CCCC3)n2)cc1	28.1*	12.8	-2.8	-5.0
COc1cc2c(cc1OC)-c1cc(Nc3ccc(N(C)C)cc3)nc(=O)n1CC2	0.8	-3.2	7.8*	.
CCNc1cccc2c1C(=O)N(C)C2=O	-10.4	-5.8	7.8*	2.7
O=C(NCCC1CCCC1)c1cccs1	-6.2	3.9	1.4	50.1*
O=C(C1CCOCC1)N1CC[C@@H]2[C@H](CO)Nc3ccc(-c4ccc(F)cc4)cc3[C@@H]21	.	.	.	-4.0
O=C1CC(c2ccccc2)Oc2ccc(Cl)cc21 (configuration not stated)	-15.0	3.4	-0.1	.
Cc1ccc(-c2nnc(Oc3cccc(C)c3)c3ccccc23)cc1	4.6	-3.5	1.8	52.9*
O=C(Nc1ccccc1Cl)N1[C@H](CO)[C@@H]2c3ccccc3NC[C@@H]21	.	.	.	61.0*
CC(=O)c1c(C)[nH]c(C(=O)OCc2ccc([N+](=O)[O-])cc2)c1C	-1.2	-3.4	-1.9	41.1*
CO[C@H]1CN(C)C(=O)c2ccc(NC(=O)C3CCOCC3)cc2OC[C@H](C)N(C(C)=O)C[C@H]1C	.	.	.	-1.3
COC(=O)c1cc(NC(C)=O)ccc1N1CCOCC1	-6.9	0.9	2.0	.
O=C(Nc1ccc2c(c1)CCC2)c1cc(F)cc(F)c1	-5.2	-1.8	2.9	47.4*
Cc1noc(C)c1NC(=O)Nc1ccc2c(c1)C(=O)N([C@@H](C)CO)C[C@@H](C)[C@H](CN(C)S(=O)(=O)c1cccs1)O2	.	.	.	3.5
Cc1ccc(NC(=O)CN2CCCC2)cc1	13.7	-3.8	-0.6	3.9
Cn1c(SCC(=O)N2CCN(c3ccccc3)CC2)nnc1-c1c[nH]c2ccccc12	1.9	-7.9	-0.7	-1.9
O=C(NCC[C@@H]1CC[C@H](NC(=O)c2cnccn2)[C@H](CO)O1)c1ccc2c(c1)OCO2	.	.	.	5.0
CN(C(=O)c1ccco1)c1nc(-c2ccccc2)cs1	5.8	7.9	5.3	44.2*
c1ccc2c(-c3csc(-c4ccncc4)n3)c[nH]c2c1	7.2	7.2	1.3	52.2*
Cc1ccc(NCCN(C)C)c2c(=O)c3cc(O)ccc3sc12	-9.8	10.5	3.2	.
O=C(Nc1ccccc1)OCc1cc(-c2ccccc2Cl)on1	3.5	0.9	1.5	49.7*
